Test results published in ChEMBL document CHEMBL3227936, “Actions of two dopamine derivatives at adreno- and cholinoceptors” (J Med Chem, 1979).
Active and inactive are the calls of the source. The rule behind the calls is not given here.

Columns and labels:
Felis catus [1] = assay: Reduction of twitch tension in soleus muscle of electrically stimulated cat at 0.2 to 3 mg/kg, iv; format: functional, organism-based
Method in brief: (§1)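 Adult cats of either sex were anesthetized with α-chloralose 80 mg/kg plus sodium pentobarbitone 6 mg/kg ip, and nearly all were bilaterally vagotomized. Drugs were given iv via a femoral or brachial vein in acid-0.9% saline (pH 4.5). The sciatic nerve was stimulated to evoke soleus contractions, with maximal twitches at 0.1 Hz. Responses were recorded continuously.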

Felis catus [2] = assay: Reduction of fused incomplete tetanic contraction in soleus muscle of electrically stimulated cat at 0.2 to 3 mg/kg, iv in presence of antagonist propranalol; format: functional, organism-based
Method in brief: (§2)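 In chloralose–pentobarbitone anesthetized cats, the sciatic nerve was stimulated to evoke soleus contractions. Drugs were given iv in acid saline pH 4.5, and responses were recorded after propranolol 0.4 mg/kg.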

Gallus gallus [3] = organism: Gallus gallus; assay: Agonist activity at cholinergic receptor in chicken biventer cervicis nerve muscle assessed as blockade of twitch response at 10 to 200 ug/ml in presence of tetanus
Gallus gallus [4] = organism: Gallus gallus; assay: Agonist activity at cholinergic receptor in chicken biventer cervicis nerve muscle assessed as blockade of twitch response at 10 to 200 ug/ml in presence of physostigmine
Felis catus [5] = assay: Reduction of heart rate in cat at 0.2 to 3 mg/kg, iv; format: functional, organism-based; method in brief: as §1
Gallus gallus [6] = organism: Gallus gallus; assay: Agonist activity at cholinergic receptor in chicken biventer cervicis nerve muscle assessed as blockade of twitch response at 10 to 200 ug/ml in presence of caffeine
Felis catus [7] = assay: Reduction of heart rate in cat at 0.2 to 3 mg/kg, iv in presence of atropine; format: functional, organism-based
Method in brief: (§3)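 Cats were anesthetized with α-chloralose 80 mg/kg plus pentobarbitone 6 mg/kg ip and vagotomized. Drugs were given iv in acid saline pH 4.5. Heart rate and blood pressure responses were recorded before and after atropine 1 mg/kg.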

Felis catus [8] = assay: Reduction of twitch tension in soleus muscle of electrically stimulated cat at 0.2 to 3 mg/kg, iv in presence of antagonist propranolol; format: functional, organism-based; method in brief: as §2
Cavia porcellus [9] = organism: Cavia porcellus; assay: Agonist activity at muscarinic acetylcholine receptor in guinea pig ileum smooth muscle assessed as contraction; format: tissue-based
Method in brief: (§4)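 Guinea pig ileum segments were kept in Tyrode solution at 32 °C and bubbled with air. Isotonic contractions to cholinergic agonists were recorded, and log concentration–effect curves were built. Points are means of at least four experiments.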

Gallus gallus [10] = organism: Gallus gallus; assay: Agonist activity at cholinergic receptor in chicken biventer cervicis nerve muscle assessed as blockade of twitch response at 10 to 200 ug/ml in presence of choline
Felis catus [11] = assay: Reduction of mean blood pressure in atropinized-cat at 0.2 to 3 mg/kg, iv in presence of phentolamine; format: functional, organism-based
Method in brief: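 In atropinized cats (atropine 1 mg/kg) under chloralose–pentobarbitone anesthesia, drugs in acid saline pH 4.5 were given iv. Mean blood pressure responses were recorded with phentolamine 2 mg/kg.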

Felis catus [12] = assay: Reduction of fused incomplete tetanic contraction in soleus muscle of electrically stimulated cat at 0.2 to 3 mg/kg, iv; format: functional, organism-based; method in brief: as §1
Felis catus [13] = assay: Reduction of mean blood pressure in cat at 0.2 to 3 mg/kg, iv; format: functional, organism-based; method in brief: as §1
Felis catus [14] = assay: Reduction of mean blood pressure in cat at 0.2 to 3 mg/kg, iv in presence of atropine; format: functional, organism-based; method in brief: as §3
Gallus gallus [15] = organism: Gallus gallus; assay: Agonist activity at cholinergic receptor in chicken biventer cervicis nerve muscle assessed as blockade of twitch accompanied with contracture at 10 to 200 ug/ml
[16] = target: T1, Acetylcholinesterase (Gallus gallus) (UniProt P36196); assay: Inhibition of acetylcholine esterase in chicken biventer cervicis muscle assessed as rate of acetylcholine hydrolysis at 1.3 X 10^-3 M by Ellman's method; details: Muscle tissue
T1 sequence (whole entry): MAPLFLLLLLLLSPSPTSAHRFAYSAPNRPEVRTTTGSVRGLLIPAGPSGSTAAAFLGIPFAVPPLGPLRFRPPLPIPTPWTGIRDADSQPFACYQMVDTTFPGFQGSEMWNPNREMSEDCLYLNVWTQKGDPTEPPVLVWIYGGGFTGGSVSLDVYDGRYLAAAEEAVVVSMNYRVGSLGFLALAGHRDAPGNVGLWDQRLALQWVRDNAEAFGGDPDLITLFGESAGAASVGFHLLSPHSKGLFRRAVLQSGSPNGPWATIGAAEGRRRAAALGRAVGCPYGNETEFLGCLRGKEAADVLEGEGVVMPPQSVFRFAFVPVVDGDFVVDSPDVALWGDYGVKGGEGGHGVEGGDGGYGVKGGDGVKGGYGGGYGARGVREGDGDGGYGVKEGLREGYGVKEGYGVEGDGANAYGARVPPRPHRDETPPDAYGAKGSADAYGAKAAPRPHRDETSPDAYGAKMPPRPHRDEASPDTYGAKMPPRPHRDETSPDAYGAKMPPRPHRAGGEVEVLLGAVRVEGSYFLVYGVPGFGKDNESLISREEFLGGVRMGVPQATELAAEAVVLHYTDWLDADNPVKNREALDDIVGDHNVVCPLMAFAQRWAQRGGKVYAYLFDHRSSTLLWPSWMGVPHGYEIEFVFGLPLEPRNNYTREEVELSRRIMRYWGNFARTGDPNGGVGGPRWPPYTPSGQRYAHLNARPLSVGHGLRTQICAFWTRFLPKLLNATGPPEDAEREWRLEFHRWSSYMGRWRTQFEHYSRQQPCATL
Method in brief: (§5)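 Chick biventer cervicis muscle homogenates were assayed for cholinesterase with acetylthiocholine as substrate by Ellman's colorimetric method as modified by Gandiha et al. Absorbance change was read at 412 nm. Hydrolysis rates (µmol min^-1 g^-1) were compared with and without drug.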

Felis catus [17] = assay: Induction of fasiculated twitches in skeletal muscle of electrically stimulated cat at 0.2 to 3 mg/kg, iv relative to control; format: organism-based, Muscle tissue; set-up: dose 0.2-3 mg/kg, route intravenous; details: in vivo; method in brief: as §1
Gallus gallus [18] = organism: Gallus gallus; assay: (§6) Agonist activity at cholinergic receptor in chicken biventer cervicis nerve muscle assessed as twitch augmentation accompanied with contracture at 1 to 10 ug/ml
Gallus gallus [19] = organism: Gallus gallus; assay: Agonist activity at cholinergic receptor in chicken biventer cervicis nerve muscle assessed as twitch blockade at 1 to 10 ug/ml
[20] = target: T1, Acetylcholinesterase (Gallus gallus); assay: Inhibition of acetylcholine esterase in chicken biventer cervicis muscle assessed as rate of acetylcholine hydrolysis at 37 uM by Ellman's method; details: Muscle tissue; method in brief: as §5
Acetylcholinesterase = target: T2, Acetylcholinesterase (Gallus gallus, UniProt P36196); assay: Inhibition of acetylcholine esterase in chicken biventer cervicis muscle assessed as rate of acetylcholine hydrolysis by Ellman's method; set-up: species or system Muscle tissue; details: read-out: I50; method in brief: as §5
T2 sequence (P36196 whole entry): T1 sequence (whole entry)

Cavia porcellus [21] = organism: Cavia porcellus; assay: Agonist activity at muscarinic acetylcholine receptor in guinea pig ileum smooth muscle assessed as contraction in presence of hexamethonium; format: tissue-based; method in brief: as §4
Cavia porcellus [22] = organism: Cavia porcellus; assay: Agonist activity at muscarinic acetylcholine receptor in guinea pig ileum smooth muscle assessed as contraction measured after compound washout; format: tissue-based; method in brief: as §4
Cavia porcellus [23] = organism: Cavia porcellus; assay: Agonist activity at muscarinic acetylcholine receptor in guinea pig ileum smooth muscle assessed as contraction in presence of atropine; format: tissue-based
Method in brief: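 Guinea pig ileum was kept in Tyrode solution at 32 °C and aerated. Isotonic contractions were recorded, and concentration–effect curves were repeated after atropine 1×10^-8 M. Points are means of at least four experiments.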

Gallus gallus [24] = organism: Gallus gallus; assay: Agonist activity at cholinergic receptor isolated from chicken biventer cervicis nerve muscle assessed as >10 ug/ml
Gallus gallus [25] = organism: Gallus gallus; assay: as §6; remark: listed apart in the source
Gallus gallus [26] = organism: Gallus gallus; assay: Agonist activity at cholinergic receptor isolated from chicken biventer cervicis nerve muscle assessed as >10 ug/ml measured after compound washout

CC1NCCc2cc(O)c(O)cc21 (stereo unspecified)
Activity (Felis catus [1]): Active | Activity (Felis catus [2]): inactive | Activity (Gallus gallus [3]): Active | Activity (Gallus gallus [4]): Active | Activity (Felis catus [5]): Active | Activity (Gallus gallus [6]): Active | Activity (Felis catus [7]): inactive | Activity (Felis catus [8]): inactive | Activity (Cavia porcellus [9]): inactive | Activity (Gallus gallus [10]): Active | Activity (Felis catus [11]): inactive | Activity (Felis catus [12]): Active | Activity (Felis catus [13]): Dose-dependent effect | Activity (Felis catus [14]): inactive | Activity (Gallus gallus [15]): Active | Activity [16]: 7.48 µmol/min/g

Br.CC1(C)NCCc2cc(O)c(O)cc21
Activity (Felis catus [17]): <= 100% | Activity (Gallus gallus [18]): Active | Activity (Gallus gallus [19]): inactive | Activity [20]: 3.55 µmol/min/g | IC50 (Acetylcholinesterase): 37 µM | Activity (Cavia porcellus [21]): Active | Activity (Cavia porcellus [9]): Active | Activity (Felis catus [11]): inactive | Activity (Cavia porcellus [22]): inactive | Activity (Cavia porcellus [23]): inactive | Activity (Felis catus [13]): Dose-dependent effect | Activity (Felis catus [14]): inactive | Activity (Gallus gallus [24]): Active | Activity (Gallus gallus [25]): Active | Activity (Gallus gallus [26]): inactive

C[N+](C)(C)CCOC(N)=O
Activity (Cavia porcellus [9]): Active | Activity (Cavia porcellus [22]): inactive | Activity (Cavia porcellus [23]): inactive | Activity (Gallus gallus [24]): Active

CNC(=O)Oc1ccc2c(c1)[C@]1(C)CCN(C)[C@@H]1N2C [PHYSOSTIGMINE]
IC50 (Acetylcholinesterase): 0.02 µM
